Experiments:
[1] = Selectivity index, ratio of CC50 for human C8166 cells to EC50 for wild type HIV1 LAI-3B; format: toxicity, cell-based; conditions: read-out: Ratio CC50/EC50
Summary of the method: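 Ratio CC50/EC50, where CC50 is from MTT viability of uninfected C8166 cells and EC50 is 50% protection of wild-type HIV-1 IIIB-infected C8166 cells from cytopathogenicity (MTT); inputs are means of at least two experiments.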

[2] = tested on: Human immunodeficiency virus 1; test: Antiviral activity against wild type HIV1 LAI-3B infected in human C8166 cells assessed as inhibition of virus-induced cytopathic effect by MTT assay; format: functional, organism-based; conditions: Human immunodeficiency virus 1, LAI-3B
Summary of the method: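 C8166 cells infected with wild-type HIV-1 LAI (strain IIIB); EC50 = concentration protecting cells from viral cytopathogenicity by 50%, read by MTT; means of at least two separate experiments.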

[3] = Cytotoxicity against human C8166 cells by MTT assay; format: cell-based
Summary of the method: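 Normal uninfected C8166 cells; MTT viability readout; CC50 = concentration reducing viability by 50%; means of at least two separate experiments.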

[4] = tested on: Human immunodeficiency virus 1; test: Antiviral activity against HIV1 A17 harboring reverse transcriptase Y181C mutant infected in human C8166 cells assessed as inhibition of virus-induced cytopathic effect by MTT assay; format: functional, organism-based; conditions: Human immunodeficiency virus 1, A17, C8166
Summary of the method: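 C8166 cells infected with mutant HIV-1 strain A17; protection from viral cytopathogenicity read by MTT. EC50 is the compound concentration that protects cells from viral cytopathic effect by 50%. Values are means of at least two separate experiments.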

In the case of `O=C(O)c1cn(-c2ccccc2)c2ccc(Cc3cccc(Cl)c3F)c(O)c2c1=O`, the selectivity ratio [1] is reported as 1.26, the EC50 [2] is reported as 308 µM and the CC50 [3] is reported as 388 µM.
`Cc1cccc(-n2cc(C(=O)O)c(=O)c3c(O)c(Cc4cccc(Cl)c4F)ccc32)c1` gave a selectivity ratio [1] of 3.49, an EC50 [2] of 20.5 µM and an EC50 [4] of 43.7 µM. The CC50 [3] was 71.5 µM.
With `Cc1ccc(-n2cc(C(=O)O)c(=O)c3c(O)c(Cc4cccc(Cl)c4F)ccc32)cc1` the selectivity ratio [1] was 54.2, the EC50 [2] was 3.58 µM and the EC50 [4] was 67.9 µM. For the same molecule, the CC50 [3] was 194 µM.
`Cc1ccc(-n2cc(C(=O)O)c(=O)c3c(O)c(Cc4cccc(Cl)c4F)ccc32)cc1C` gave a selectivity ratio [1] of 12.7, an EC50 [2] of 24.9 µM and an EC50 [4] of 32.8 µM. The CC50 [3] was 316 µM.
With `O=C(O)c1cn(-c2ccc(Br)cc2)c2ccc(Cc3cccc(Cl)c3F)c(O)c2c1=O` the selectivity ratio [1] was 11.9, the EC50 [2] was 7.12 µM and the EC50 [4] was 33.2 µM. The CC50 [3] was 85 µM.
With `O=C(O)c1cn(Cc2ccccc2)c2ccc(Cc3ccccc3F)c(O)c2c1=O` the selectivity ratio [1] was 7.49, the EC50 [2] was 20.9 µM and the EC50 [4] was 51.2 µM. For the same molecule, the CC50 [3] was 156 µM.
For `O=C(O)c1cn(Cc2ccccc2)c2ccc(Cc3cccc(Cl)c3F)c(O)c2c1=O`, the selectivity ratio [1] was 6.42, the EC50 [2] was 3.17 µM and the EC50 [4] was 17.9 µM. The CC50 [3] was 20.3 µM.
For `Cc1ccc(Cn2cc(C(=O)O)c(=O)c3c(O)c(Cc4cccc(Cl)c4F)ccc32)cc1`, the selectivity ratio [1] was 46, the EC50 [2] was 5.55 µM and the EC50 [4] was 29.2 µM. The CC50 [3] was 256 µM.
Work on `O=C(O)c1cn(Cc2ccccc2F)c2ccc(Cc3ccccc3F)c(O)c2c1=O` yielded a selectivity ratio [1] of 10.4, an EC50 [2] of 6.46 µM and an EC50 [4] of 27.2 µM. The CC50 [3] was 67.1 µM.
For `O=C(O)c1cn(Cc2ccccc2F)c2ccc(Cc3cccc(Cl)c3F)c(O)c2c1=O`, the selectivity ratio [1] was 13.7, the EC50 [2] was 3.27 µM and the EC50 [4] was 24.2 µM. The CC50 [3] was 44.9 µM.
`O=C(O)c1cn(Cc2cccc(F)c2)c2ccc(Cc3cccc(Cl)c3F)c(O)c2c1=O` showed a selectivity ratio [1] of 14, an EC50 [2] of 4.93 µM and an EC50 [4] of 19.1 µM. For the same molecule, the CC50 [3] was 69 µM.
With `O=C(O)c1cn(Cc2ccc(F)cc2)c2ccc(Cc3cccc(Cl)c3F)c(O)c2c1=O` the selectivity ratio [1] was 7.04, the EC50 [2] was 9.34 µM and the EC50 [4] was 22.5 µM. For the same molecule, the CC50 [3] was 65.8 µM.
`O=C(O)c1cn(Cc2ccc(F)c(F)c2)c2ccc(Cc3cccc(Cl)c3F)c(O)c2c1=O` gave a selectivity ratio [1] of 12.4, an EC50 [2] of 5.74 µM and an EC50 [4] of 24.2 µM. It also gave a CC50 [3] of 71.4 µM.
`CC(C)[C@@H](CO)n1cc(C(=O)O)c(=O)c2c(O)c(Cc3cccc(Cl)c3F)ccc21` gave an EC50 [4] of 0.085 µM.
`COc1cc2c(cc1Cc1cccc(Cl)c1F)c(=O)c(C(=O)O)cn2[C@H](CO)C(C)C` [ELVITEGRAVIR] gave an EC50 [4] of 0.001 µM.
